This is an account of results in publication PMC7218920 (Science translational medicine, 2019).

For one assay, the system named is soluble GC. Put plainly: HEK-293 cells expressing cGMP-sensor alone. The class given is cell-based, human. A digest of the protocol:
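HEK-293 cells carrying the GloSensor cGMP luciferase reporter (pGS-40F), either transiently transfected or as a stable control line, with no NPR1. Luminescence from GloSensor reagent was read in real time after media, SNP (333 μM; a soluble GC activator) or hNPPA, hNPPB or NPPC (10 nM each). The stable line also received SNP and peptide concentration series. Transient time courses were run in triplicate.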

In the next assay the target is T1, hNPR1 (Homo sapiens, UniProt P16066).
T1 sequence (P16066 33-1061): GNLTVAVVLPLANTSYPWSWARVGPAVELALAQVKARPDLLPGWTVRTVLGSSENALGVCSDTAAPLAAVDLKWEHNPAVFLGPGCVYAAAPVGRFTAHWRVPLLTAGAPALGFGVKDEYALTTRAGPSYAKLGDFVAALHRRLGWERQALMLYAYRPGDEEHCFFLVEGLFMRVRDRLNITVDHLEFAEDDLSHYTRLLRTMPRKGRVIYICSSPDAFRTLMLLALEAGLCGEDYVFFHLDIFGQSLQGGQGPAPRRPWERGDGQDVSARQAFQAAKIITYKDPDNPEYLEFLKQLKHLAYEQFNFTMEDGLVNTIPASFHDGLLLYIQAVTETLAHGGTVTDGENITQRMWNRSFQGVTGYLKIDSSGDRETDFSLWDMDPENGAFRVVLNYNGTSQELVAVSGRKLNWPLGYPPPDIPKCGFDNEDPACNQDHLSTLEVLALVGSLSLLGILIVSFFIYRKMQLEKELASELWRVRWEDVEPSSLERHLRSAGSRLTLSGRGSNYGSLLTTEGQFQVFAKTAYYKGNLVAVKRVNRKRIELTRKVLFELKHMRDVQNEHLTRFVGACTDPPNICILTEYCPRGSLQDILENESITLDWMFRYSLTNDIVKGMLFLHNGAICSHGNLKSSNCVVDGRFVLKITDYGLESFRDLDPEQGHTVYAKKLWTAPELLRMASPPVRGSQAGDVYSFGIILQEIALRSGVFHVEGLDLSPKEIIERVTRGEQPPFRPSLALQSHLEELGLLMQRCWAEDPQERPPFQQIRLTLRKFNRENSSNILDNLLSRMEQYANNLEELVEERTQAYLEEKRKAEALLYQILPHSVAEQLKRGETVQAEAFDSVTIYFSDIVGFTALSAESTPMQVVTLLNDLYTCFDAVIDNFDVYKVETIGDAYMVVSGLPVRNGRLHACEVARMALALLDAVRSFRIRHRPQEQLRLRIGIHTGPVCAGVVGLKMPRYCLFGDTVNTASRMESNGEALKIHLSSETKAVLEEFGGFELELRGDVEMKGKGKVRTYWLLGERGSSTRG
Put plainly: HEK-hNPR1-cGMP-sensor cells, qHTS cell-based assay. The note with it: stable cell-line. In outline: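 A stable HEK-293 line expressing hNPR1 plus the GloSensor cGMP reporter (pGS-40F) was stimulated with hNPPA, hNPPB or NPPC for time courses (10 nM each) and concentration-response. For qHTS, luminescence was read before and 30 min after agonist addition. Compounds were screened at six log concentrations and confirmed at 8 concentrations. Counter-screens covered luciferase interference, cytotoxicity and SNP-stimulated cGMP-sensor-only cells.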
For orientation: In qHTS, concentration-response curves come from the screen itself.

“hNPPB: human natriuretic polypeptide b, NPR1 agonist”: in the assay with soluble GC (stable cGMP-sensor control cell-line), the “response of stable cGMP-reporter cells” value was “lacked responses”. In the assay with soluble GC (transient cGMP-sensor, SNP 333 μM, peptides 10 nM), the “luciferase activity / cGMP in cGMP reporter cells” value is given as “did not increase cGMP”. Further, in the assay with hNPR1, the “response of hNPR1-cGMP-reporter cells” value is “with appropriate potencies”.
